Source: PubChem BioAssay
The full list was thinned out, with hits kept by preference.
H69AR growth 86K = proliferation blockers of H69AR lung cancer cells, primary screen, cell-based, human, 86K library; H69AR lung tumor viability, ATP luminescence, 72 h; hits give low values; viability, % at 10 µM; 85,000 compounds, 6% hits;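 active = viability at or below 40%; inactive = viability above 40%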;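 also: multidrug resistant small cell line overexpressing MRP-1 efflux transporter; 100% = mean luminescence of untreated control wells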
HCT116 PTEN-null = growth suppression of PTEN-null HCT116, primary screen, cell-based, CellTiter-Glo | HCT116 PTEN-null viability, 60 h; hits give low values | viability, % at 10 µM | 140,000 compounds, 1.2% hits;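 active = viability at or below a set limit, 4 SD under the median of all tested compounds, cut at about 3.7% in these data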;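 also: PTEN knockout HCT116 line with beta catenin targeted HCT116 as companion control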
Lung fibro prol = antiproliferative effect on LL 47 fibroblasts – human, LL 47 cells, CellTiter-Glo luminescence, primary screen | LL 47 human lung fibroblast viability, ATP luminescence; hits give low values | viability, % at 10 µM | 85,000 compounds, 1.1% hits;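 active = viability at or below 50% in the single dose screen; inactive = viability above 50%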;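 also: compound exposure lasted 72 h before the ATP readout; 100% = median luminescence of untreated cell-only wells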
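Material: human LL 47 lung fibroblast cells; quantity: 1,150 cells/well; medium: IMEM plus 15% FBS; doses: 0.1% DMSO in all compound wells; timing: overnight attachment after seeding, then 72 h compound exposure at 37 °C; detection: CellTiter-Glo luminescence; measure: % viability of median cell-only signal; controls: cell-only wells, no compound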
HUVEC prolif 384 = inhibitors of HUVEC proliferation, primary screen, cell-based, 384-well; CellTiter-Glo luminescence, 72 h; hits give low values; viability, % at 10 µM (by protocol); 86,000 compounds, 1.1% hits;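 active = viability at or below 30%; inactive = viability above 30%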;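 also: 100% = median luminescence of DMSO-only cell control wells on each plate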
HCT116 bCat-KO = primary screen for growth suppressors in beta-catenin knockout HCT116 cells (colon tumor, human). 140,000 compounds, 1.5% hits. AID 818, 2007. viability, % at 10 µM. HCT116 beta-catenin knockout viability, CellTiter-Glo, 60 h; hits give low values;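 active = viability at or under a set limit, the compound median less 4 SD, cut at about 6% in these data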;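 also: 0% = Hyamine 1622 control at 20 µM and 100% = untreated cell control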
Active calls of the source: *; nt = not tested or not shown.

SMILES	H69AR growth 86K	HCT116 PTEN-null	Lung fibro prol	HUVEC prolif 384	HCT116 bCat-KO
O=C(NCC1OCCc2ccccc21)c1ccc(NC(=O)c2ccc(Cl)cc2Cl)cc1 (stereo not drawn)	nt	1.9*	nt	nt	4.9*
COc1ccccc1N1CCN(C(=O)c2cc3c(=O)n(C)c4ccccc4c3n2C)CC1	80.8	63.9	90.4	82.4	56.3
CCCn1c(SCC(N)=O)nnc1-c1ccco1	105.8	99.2	nt	92.2	97.8
COc1ccc(C(C(=O)NC2CCCCC2)N(C(=O)CCl)c2ccc(Cl)cc2)cc1 (stereo not drawn)	nt	1.8*	nt	nt	1.8*
O=S(=O)(Nc1cccc(-c2nc3cccnc3s2)c1)c1ccc2c(c1)OCCO2	79.8	72.7	103.6	78.0	84.3
O=C(c1ccco1)N1CCN(C(=O)c2snc3ccc(Cl)cc23)CC1	91.5	97.2	99.4	91.5	98.3
CCCOc1cccc(/C=N/NC(=O)c2csc(C)c2C)c1	nt	93.3	nt	nt	89.0
CCCc1cc(C(=O)Cc2ccc(F)cc2)c(O)cc1O	15.4*	103.4	99.6	32.0	96.0
Cc1c(NC(=O)c2nn3c(C(F)(F)F)cc(-c4ccccc4)nc3c2Cl)c(=O)n(-c2ccccc2)n1C	nt	74.7	nt	nt	74.7
COC(=O)c1[nH]c2ccc(Br)cc2c1NC(=O)C(C)N1CCN(C2CCCCC2)CC1 (stereo not drawn)	14.6*	3.2*	24.6*	28.8*	9.3
CC(=O)Nc1ccc(NC(=O)Cn2cnc3c(cnn3C(C)(C)C)c2=O)cc1	56.9	96.7	99.0	97.2	97.2
CCN(c1ccccc1)S(=O)(=O)c1ccc2[nH]cc(C(=O)N3CCOCC3)c(=O)c2c1	94.4	95.8	103.1	83.4	101.8
N#C/C(C(N)=O)=c1/ccc2c(c1)N1C3=C(CCCC3)CC3CCCCC31N=2 (stereo not drawn)	1.9*	8.7	87.7	43.6	10.3
O=C(Nc1nc(-c2ccccc2)cs1)c1ccc2c(c1)S(=O)(=O)c1ccccc1C2=O	nt	2.5*	nt	nt	4.0*
CCCCCCCn1c(=N)n(CC(=O)c2ccco2)c2ccccc21	24.2*	2.0*	64.6	43.2	4.7*
CN(C)CCCN(C(=O)CCc1ccccc1)c1nc2ccc(Cl)cc2s1	nt	1.7*	nt	nt	1.5*
CCCCOc1ccc(C(=O)Nc2ccc(N3CCN(C)CC3)cc2)cc1	22.7*	1.8*	27.8*	31.7	1.5*
CN(CCO)c1cc(Sc2nc3ccccc3s2)c2nonc2c1[N+](=O)[O-]	4.3*	101.6	29.6*	74.9	110.0
COc1ccc2nc(NC(=O)C3CCCN(S(=O)(=O)c4c(C)noc4C)C3)sc2c1 (stereo not drawn)	35.1*	46.5	101.4	86.1	54.1
CC12CN3CC(C)(CN(C1)C31C(=O)N(Cc3ccccc3)c3ccccc31)C2=O (stereo not drawn)	85.6	nt	91.8	88.4	nt
CC1(C)Cc2cccc(OCC(=O)N3CCN(S(=O)(=O)c4ccccc4)CC3)c2O1	49.2	99.8	88.1	93.2	96.0
O=C(Nc1cccc2c1[nH]c1ccccc12)C(F)(F)F	10.8*	91.1	98.8	95.4	82.0
CC1CCCc2sc3nc(N4CCN(CCO)CC4)n4ncnc4c3c21 (stereo not drawn)	14.7*	92.2	92.6	93.5	91.8
N#Cc1ccc2ccn(CC(=O)NCc3ccccc3)c2c1	36.1*	25.3	92.4	74.7	26.1
CCCCCOc1ccc(Br)cc1/C(C)=N/NC1=NCCN1	2.3*	4.4	92.5	6.4*	3.1*
SMILES	H69AR growth 86K	HCT116 PTEN-null	Lung fibro prol	HUVEC prolif 384	HCT116 bCat-KO
Cc1ccc(-c2nnn(CC(=O)N(CC(=O)NC3CCCCC3)c3ccc(F)c(Cl)c3)n2)o1	8.3*	41.3	39.8*	36.5	41.7
CCC1C(=O)N=C(SCC(=O)Nc2ccc(C(=O)OC)cc2)NC1=O (stereo not drawn)	88.5	100.9	105.8	68.2	104.5
CCNC(=O)c1ccc(C2SCC(=O)N2Cc2ccco2)cc1 (stereo not drawn)	78.5	84.3	94.5	87.6	87.2
O=C(O)c1ccnc(C(=O)O)c1	nt	95.1	nt	nt	95.9
CC1(C)C2CCC1(CS(=O)(=O)N1CCOCC1)C(=O)C2 (stereo not drawn)	109.6	86.6	95.4	93.4	90.5
COC(=O)C1CCN(C(=O)COC(=O)CC(NC(C)=O)c2ccccc2)CC1 (stereo not drawn)	nt	96.4	nt	nt	108.0
CCN(CC)CC(=O)Nc1ccc2c(c1)Nc1ccccc1CC2	4.0*	30.6	76.9	34.5	30.9
Cc1cc(C)cc(-n2nnnc2SCC(=O)Nc2cccc(NC(=O)c3ccco3)c2)c1	51.0	39.8	102.3	57.0	45.0
O=C(NCC1CCCO1)C1CCN(S(=O)(=O)Cc2ccccc2)CC1 (stereo not drawn)	102.0	94.0	103.8	95.7	92.7
CCOC(=O)/C(=C\c1cccnc1)C(=O)c1cc(C(C)=O)c(Nc2ccccc2)s1	1.8*	2.2*	19.1*	4.1*	2.2*
CCCCCN=Cc1c(C)[nH]n(-c2nc3ccccc3s2)c1=O	6.4*	16.2	29.3*	12.9*	17.1
CCOC(=O)CSC1=C(C#N)C(c2ccccc2OCC)C(C(=O)OCC)C(=O)N1 (stereo not drawn)	91.9	105.2	92.3	104.7	91.3
COc1ccccc1CC(=O)Nc1ccc(-c2noc(COc3ccc(Cl)c(C)c3)n2)cc1	29.9*	92.2	73.2	86.3	79.7
CCc1cc[n+](C2=C([O-])c3ccccc3C(=O)/C2=N\S(=O)(=O)c2cccs2)cc1	nt	3.2*	nt	nt	2.8*
CCCCOc1ccc(C(=O)OC2CC(C)N(C)CC2C)cc1 (stereo not drawn)	62.5	62.8	88.4	15.2*	53.5
C=CCOc1c(Br)cc(/C=N/O)cc1OCC	nt	75.3	nt	nt	74.0
O=C(COc1ccc(S(=O)(=O)NC2CCCCC2)cc1)N1CCN(c2ccc(F)cc2)CC1	90.3	78.5	95.1	83.0	80.6
O=C(CN1C2=NCCN2c2ccccc21)N1CCOCC1	104.4	101.7	101.1	97.1	95.4
O=C(CCSc1nc(-c2ccc3c(c2)OCO3)cc(C(F)(F)F)n1)NCc1ccco1	33.0*	58.0	100.0	96.1	86.7
O=S(=O)(NCc1ccncc1)c1ccc(S(=O)(=O)NCC2CCCO2)cc1 (stereo not drawn)	91.4	86.8	102.0	109.2	85.5
CCOC(=O)CN1C(=O)C(=O)c2cccc(C)c21	33.2*	74.4	102.1	108.1	81.1
COc1ccccc1OCC(=O)Nc1ccc(S(=O)(=O)Nc2nc(C)cc(C)n2)cc1	85.2	96.1	92.2	83.7	103.1
CC(=O)c1sc(NC(=O)C(C)(C)C)nc1C	90.6	109.3	111.6	90.0	90.5
CC1CCc2sc(C(=O)Nc3nnc(SCc4ccc(F)cc4)s3)cc2C1 (stereo not drawn)	76.8	94.2	105.5	82.3	92.5
CN1CCN(C(=O)c2cc3c(n(-c4ccccc4)c2=O)CC(C)(C)CC3=O)CC1	100.5	102.3	101.5	103.2	95.2
N#Cc1cn(CC(=O)NCCc2c[nH]c3ccccc23)c2ccccc12	72.5	63.8	87.5	81.8	83.5
